Test results taken from the M2OR odorant receptor database.

What was measured:
Conditions in all cases: stereoisomer not certain
OR5AC1 (Homo sapiens) = OR5AC1 (Homo sapiens) (UniProt P0C628)
In short: (§1)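 Each receptor–molecule pair is labelled responsive or non-responsive (inactive) according to whether the original authors judged the measured signal statistically different from baseline. The data were taken from the main text and supplementary material of published papers and checked for typos and inconsistencies. Assay methods differed by source, with transient luciferase assays in mammalian cell lines being common.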

OR5AC2 (Homo sapiens) = target: T1, OR5AC2 (Homo sapiens) (UniProt Q9NZP5)
T1 sequence (whole entry): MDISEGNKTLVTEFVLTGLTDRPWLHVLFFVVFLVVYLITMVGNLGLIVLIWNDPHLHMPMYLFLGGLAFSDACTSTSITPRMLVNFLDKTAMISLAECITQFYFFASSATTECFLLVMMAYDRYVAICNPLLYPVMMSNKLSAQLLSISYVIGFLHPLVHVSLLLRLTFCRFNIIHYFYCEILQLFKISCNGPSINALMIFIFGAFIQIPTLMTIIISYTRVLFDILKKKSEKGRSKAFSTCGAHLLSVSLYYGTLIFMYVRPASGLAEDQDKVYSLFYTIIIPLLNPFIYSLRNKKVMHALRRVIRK
In short: as §1

OR5AK2 (Homo sapiens) = OR5AK2 (Homo sapiens) (UniProt Q8NH90)
In short: as §1

OR5AL1 (Homo sapiens) = OR5AL1 (Homo sapiens) (UniProt P0C617)
In short: as §1

OR5AN1 (Homo sapiens) = target: T2, OR5AN1 (Homo sapiens) (UniProt Q8NGI8)
T2 sequence (whole entry): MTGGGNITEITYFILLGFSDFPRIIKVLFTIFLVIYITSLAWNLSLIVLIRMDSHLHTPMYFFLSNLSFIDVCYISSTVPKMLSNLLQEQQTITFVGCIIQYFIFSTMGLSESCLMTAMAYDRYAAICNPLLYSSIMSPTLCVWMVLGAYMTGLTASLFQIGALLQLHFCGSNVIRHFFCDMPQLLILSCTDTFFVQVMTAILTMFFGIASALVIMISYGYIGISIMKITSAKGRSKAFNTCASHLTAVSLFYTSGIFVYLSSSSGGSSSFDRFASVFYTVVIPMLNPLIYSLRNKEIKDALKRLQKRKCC
In short: as §1

OR5AP2 (Homo sapiens) = OR5AP2 (Homo sapiens) (UniProt Q8NGF4)
In short: as §1

OR5AR1 (Homo sapiens) = OR5AR1 (Homo sapiens) (UniProt Q8NGP9)
In short: as §1

OR5AS1 (Homo sapiens) = OR5AS1 (Homo sapiens) (UniProt Q8N127)
In short: as §1

OR5AU1 (Homo sapiens) = OR5AU1 (Homo sapiens) (UniProt Q8NGC0)
In short: as §1

OR5B12 (Homo sapiens) = OR5B12 (Homo sapiens) (UniProt Q96R08)
In short: as §1
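Also: active if original authors judged signal statistically different from baseline.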

OR5B12 (Homo sapiens), sequence (Q96R08 whole entry): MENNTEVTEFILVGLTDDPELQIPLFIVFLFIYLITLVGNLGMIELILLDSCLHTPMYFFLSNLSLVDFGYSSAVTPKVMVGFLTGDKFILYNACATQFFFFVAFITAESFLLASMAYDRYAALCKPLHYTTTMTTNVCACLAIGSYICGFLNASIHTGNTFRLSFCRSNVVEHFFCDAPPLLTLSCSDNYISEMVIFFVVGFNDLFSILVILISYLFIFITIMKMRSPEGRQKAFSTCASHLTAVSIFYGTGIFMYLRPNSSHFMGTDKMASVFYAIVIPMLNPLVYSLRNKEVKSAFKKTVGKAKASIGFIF
OR5AP2 (Homo sapiens), sequence (Q8NGF4 whole entry): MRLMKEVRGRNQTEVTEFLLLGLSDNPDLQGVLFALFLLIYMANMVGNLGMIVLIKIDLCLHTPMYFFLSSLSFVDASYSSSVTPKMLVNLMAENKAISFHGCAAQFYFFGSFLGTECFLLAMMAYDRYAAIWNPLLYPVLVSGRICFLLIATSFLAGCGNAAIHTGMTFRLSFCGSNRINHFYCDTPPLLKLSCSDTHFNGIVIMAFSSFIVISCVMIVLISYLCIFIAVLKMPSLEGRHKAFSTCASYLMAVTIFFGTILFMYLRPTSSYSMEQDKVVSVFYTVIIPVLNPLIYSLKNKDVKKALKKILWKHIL
OR5AR1 (Homo sapiens), sequence (Q8NGP9 whole entry): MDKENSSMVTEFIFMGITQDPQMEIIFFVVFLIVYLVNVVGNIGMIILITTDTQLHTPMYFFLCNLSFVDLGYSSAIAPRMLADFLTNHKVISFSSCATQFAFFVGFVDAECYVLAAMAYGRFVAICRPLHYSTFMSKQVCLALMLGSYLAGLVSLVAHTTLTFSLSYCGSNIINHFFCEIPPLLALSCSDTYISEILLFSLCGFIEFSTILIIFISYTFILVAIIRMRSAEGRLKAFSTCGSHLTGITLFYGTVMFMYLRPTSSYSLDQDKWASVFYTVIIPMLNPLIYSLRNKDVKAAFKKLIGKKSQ
OR5AK2 (Homo sapiens), sequence (Q8NH90 whole entry): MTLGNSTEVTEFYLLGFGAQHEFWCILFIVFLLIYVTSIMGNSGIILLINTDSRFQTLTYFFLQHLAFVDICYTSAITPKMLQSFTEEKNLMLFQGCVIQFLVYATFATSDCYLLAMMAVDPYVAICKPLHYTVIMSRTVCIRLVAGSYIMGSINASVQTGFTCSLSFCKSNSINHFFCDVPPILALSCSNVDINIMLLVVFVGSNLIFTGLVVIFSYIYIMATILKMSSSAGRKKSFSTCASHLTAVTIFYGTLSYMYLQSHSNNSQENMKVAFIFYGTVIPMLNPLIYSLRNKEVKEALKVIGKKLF
OR5AS1 (Homo sapiens), sequence (Q8N127 whole entry): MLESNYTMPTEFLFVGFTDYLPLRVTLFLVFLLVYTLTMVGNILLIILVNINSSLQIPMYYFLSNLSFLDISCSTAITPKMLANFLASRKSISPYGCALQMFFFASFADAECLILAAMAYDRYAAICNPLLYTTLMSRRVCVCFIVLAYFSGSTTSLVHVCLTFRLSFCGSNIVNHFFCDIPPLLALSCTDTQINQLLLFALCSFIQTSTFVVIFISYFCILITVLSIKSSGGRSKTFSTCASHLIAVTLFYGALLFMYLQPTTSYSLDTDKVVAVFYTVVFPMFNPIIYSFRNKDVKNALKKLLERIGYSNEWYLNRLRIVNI
OR5AU1 (Homo sapiens), sequence (Q8NGC0 whole entry): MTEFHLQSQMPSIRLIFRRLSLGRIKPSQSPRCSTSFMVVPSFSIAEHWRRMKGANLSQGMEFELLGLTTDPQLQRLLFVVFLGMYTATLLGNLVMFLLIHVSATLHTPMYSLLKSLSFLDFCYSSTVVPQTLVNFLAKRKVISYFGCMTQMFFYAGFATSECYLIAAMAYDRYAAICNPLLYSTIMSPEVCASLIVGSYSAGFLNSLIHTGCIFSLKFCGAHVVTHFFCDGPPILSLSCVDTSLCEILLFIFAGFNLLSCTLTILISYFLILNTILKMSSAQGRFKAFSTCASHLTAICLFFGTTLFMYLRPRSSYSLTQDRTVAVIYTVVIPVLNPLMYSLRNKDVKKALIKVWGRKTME
OR5AL1 (Homo sapiens), sequence (P0C617 whole entry): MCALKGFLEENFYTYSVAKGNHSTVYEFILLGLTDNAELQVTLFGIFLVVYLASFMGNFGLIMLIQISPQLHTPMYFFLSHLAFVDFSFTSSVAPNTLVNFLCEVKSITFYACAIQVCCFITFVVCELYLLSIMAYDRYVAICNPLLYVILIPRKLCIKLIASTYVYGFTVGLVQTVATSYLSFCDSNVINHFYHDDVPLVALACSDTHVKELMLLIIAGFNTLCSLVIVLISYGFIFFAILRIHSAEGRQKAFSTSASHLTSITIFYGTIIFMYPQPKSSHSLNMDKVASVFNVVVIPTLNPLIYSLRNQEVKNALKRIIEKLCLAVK
OR5AC1 (Homo sapiens), sequence (P0C628 whole entry): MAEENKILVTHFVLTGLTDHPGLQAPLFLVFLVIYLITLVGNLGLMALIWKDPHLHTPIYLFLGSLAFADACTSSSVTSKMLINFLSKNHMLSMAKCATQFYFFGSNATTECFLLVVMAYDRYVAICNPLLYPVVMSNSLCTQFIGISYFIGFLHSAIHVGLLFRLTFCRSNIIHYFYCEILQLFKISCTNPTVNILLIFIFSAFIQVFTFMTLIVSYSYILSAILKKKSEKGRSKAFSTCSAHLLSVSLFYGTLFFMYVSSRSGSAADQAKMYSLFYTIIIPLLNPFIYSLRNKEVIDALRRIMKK

Cc1c([N+](=O)[O-])c(C)c([N+](=O)[O-])c(C(C)(C)C)c1[N+](=O)[O-]
odorant receptor agonist call (OR5AC1 (Homo sapiens)): inactive
odorant receptor agonist call (OR5AC2 (Homo sapiens)): inactive
odorant receptor agonist call (OR5AK2 (Homo sapiens)): inactive
odorant receptor agonist call (OR5AL1 (Homo sapiens)): inactive
odorant receptor agonist call (OR5AN1 (Homo sapiens)): active
odorant receptor agonist call (OR5AP2 (Homo sapiens)): inactive
odorant receptor agonist call (OR5AR1 (Homo sapiens)): inactive
odorant receptor agonist call (OR5AS1 (Homo sapiens)): inactive
odorant receptor agonist call (OR5AU1 (Homo sapiens)): inactive
odorant receptor agonist call (OR5B12 (Homo sapiens)): inactive

O=Cc1ccccc1
odorant receptor agonist call (OR5AC2 (Homo sapiens)): inactive

C=CCOC(=O)Cc1ccccc1
odorant receptor agonist call (OR5AC2 (Homo sapiens)): inactive
odorant receptor agonist call (OR5AK2 (Homo sapiens)): inactive
odorant receptor agonist call (OR5AN1 (Homo sapiens)): inactive
odorant receptor agonist call (OR5AP2 (Homo sapiens)): inactive
odorant receptor agonist call (OR5AR1 (Homo sapiens)): inactive
odorant receptor agonist call (OR5AS1 (Homo sapiens)): inactive
odorant receptor agonist call (OR5AU1 (Homo sapiens)): inactive
odorant receptor agonist call (OR5B12 (Homo sapiens)): inactive

C=CCc1ccc(OC)cc1
odorant receptor agonist call (OR5AC2 (Homo sapiens)): inactive

CC(=O)c1cc2c(cc1C)C(C)(C)C(C)CC2(C)C (stereo not drawn)
odorant receptor agonist call (OR5AN1 (Homo sapiens)): inactive

CC(=O)c1cc(C(C)(C)C)cc2c1CCC2(C)C
odorant receptor agonist call (OR5AN1 (Homo sapiens)): inactive

O=CC=Cc1ccccc1
odorant receptor agonist call (OR5AC2 (Homo sapiens)): inactive
